Laboratory results published in ChEMBL document CHEMBL1142234, “Structure-based discovery of an inhibitor of Arf activation by Sec7 domains through targeting of protein-protein complexes” (Proc Natl Acad Sci U S A, 2007).
The source made the active and inactive calls. The calls are words filed in the database; no cut-off is given here.

How the values were obtained:
[1] = system: HeLa; test: Dispersion of cis golgi marker KDEL in human HeLa cells at 100 uM for 2 hrs; format: functional, cell-based
Method in brief: (§1)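 HeLa cells were exposed 2 h to 100 μM compound, with 0.5% DMSO as vehicle control, then fixed. Primary antibody was applied overnight at 4°C in PBS/0.25% BSA/0.01% Tween 20/0.01% saponin: TGN46 1:200, βCOP 1:100, KDEL receptor 1:500. Alexa 488 secondary was applied 20 min at room temperature. Marker localisation was imaged by confocal microscopy.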

[2] = system: MDCK; test: Inhibition of rate of migration in MDCK cells expressing wild type ARNO; format: functional, cell-based; settings: Canis lupus familiaris
Method in brief: (§2)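 MDCK cells carrying tetracycline-repressible myc-wt-ARNO were grown as monolayers on collagen I and scratch-wounded. Cells were kept in MEM/5% FBS with or without compound. Doxycycline at 20 ng/ml repressed the transgene (endogenous ARNO only); without it, wt-ARNO was expressed. Wound closure was imaged every 5 min for 16 h at 37°C. Rate (μm2/h) was taken from hourly area increments over 8 h. Means ± SD of ≥3 experiments.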

[3] = species: Homo sapiens; test: (§3) Inhibition of human Arf-GDP-ARNO complex at 100 uM by fluorescence anisotropy
Method in brief: (§4)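 Alexa 488 N-terminally labelled [Δ17]Arf1-GDP was held at 10 nM and titrated by serial dilution of wild-type ARNO Sec7, starting at 400 μM, with or without 100 μM inhibitor.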

[4] = Inhibition of delta17 Arf1 activation stimulated by Sec7 domain of BIG1
[5] = system: MDCK; test: Inhibition of rate of migration of MDCK cells expressing endogenous levels of ARNO; format: functional, cell-based; settings: Canis lupus familiaris; method in brief: as §2
[6] = Inhibition of mGTP/GTP exchange on delta17 Arf1 at 150 uM
[7] = Inhibition of GTP binding to Arf-ARNO complex
Method in brief: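 Nucleotide-free Arf1/ARNO complex made by removing GDP with alkaline phosphatase (20 units) plus 2 mM EDTA. GTP binding to the complex (0.2 μM) started with 1 μM mGTP, with or without 150 μM inhibitor. Mant fluorescence read at 37°C in Tris pH 8 buffer with MgCl2; mean ± SD of ≥3 experiments.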

[8] = species: Homo sapiens; test: Effect on activation of human RhoG/TriD1 at 150 uM
Method in brief: (§5)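 Specificity panel: each small GTPase (1 μM, GST-fused RhoG or RhoA) with its GEF (50 nM; DH1 domain of TRIO or DH domain of GEF337), with or without 150 μM inhibitor. Exchange started with 2 μM mGTP and followed by time-resolved fluorescence.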

[9] = target: ADP-ribosylation factor 6 (Homo sapiens) (UniProt P62330); test: Inhibition of ARNO-stimulated nucleotide exchange of Arf6
Chain of ADP-ribosylation factor 6 (Homo sapiens) (P62330 whole entry, the tested form may be a part, canonical isoform): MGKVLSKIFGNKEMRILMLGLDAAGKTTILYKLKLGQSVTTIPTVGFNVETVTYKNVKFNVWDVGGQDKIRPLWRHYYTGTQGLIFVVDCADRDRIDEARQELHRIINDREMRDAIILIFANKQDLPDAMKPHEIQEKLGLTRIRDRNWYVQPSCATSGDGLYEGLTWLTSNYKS
Method in brief: (§6)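 GDP-loaded Arf isoforms truncated of the N-terminal helix (1 μM) with 50 nM Sec7 GEF. Runs were done with or without 150 μM inhibitor, preincubated 5 min, at 37°C in Tris pH 8/NaCl/MgCl2/2-mercaptoethanol buffer. Reaction was started with 2 μM mGTP and nucleotide exchange followed by time-resolved fluorescence.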

[10] = system: HeLa; test: Dispersion of cis golgi marker betaCoP in human HeLa cells at 100 uM for 2 hrs; format: functional, cell-based; method in brief: as §1
[11] = target: ADP-ribosylation factor 5 (Homo sapiens) (UniProt P84085); test: Inhibition of ARNO-stimulated nucleotide exchange of Arf5; method in brief: as §6
Chain of ADP-ribosylation factor 5 (Homo sapiens) (P84085 whole entry): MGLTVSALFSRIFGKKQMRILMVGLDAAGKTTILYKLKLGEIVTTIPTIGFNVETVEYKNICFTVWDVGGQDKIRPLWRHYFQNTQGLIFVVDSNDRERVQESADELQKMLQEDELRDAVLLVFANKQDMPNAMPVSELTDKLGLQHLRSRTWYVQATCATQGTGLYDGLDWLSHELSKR

[12] = system: MDCK; test: Increase in rate of migration of MDCK cells expressing wild type ARNO relative to non-induced wild type ARNO cells; format: functional, Canis lupus familiaris
Method in brief: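 MDCK cells stably carrying N-terminal c-myc wt-ARNO under a tetracycline-repressible transactivator, grown on collagen I (3 μg/ml). Confluent monolayers were scratch-wounded, then kept in MEM/5% FBS with 20 ng/ml doxycycline (repressed) or without it (induced). Time-lapse imaging every 5 min for 16 h at 37°C, 5% CO2. Wound-area rate (μm2/h) was taken over 1-h intervals for 8 h; mean ± SD, ≥3 experiments.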

[13] = species: Homo sapiens; test: Effect on activation of human RhoA/Gef337 at 150 uM; method in brief: as §5
[14] = target: ADP-ribosylation factor 1 (Homo sapiens) (UniProt P84077); test: Inhibition of ARNO-stimulated nucleotide exchange of Arf1; method in brief: as §6
Chain of ADP-ribosylation factor 1 (Homo sapiens) (P84077 whole entry, the tested form may be a part): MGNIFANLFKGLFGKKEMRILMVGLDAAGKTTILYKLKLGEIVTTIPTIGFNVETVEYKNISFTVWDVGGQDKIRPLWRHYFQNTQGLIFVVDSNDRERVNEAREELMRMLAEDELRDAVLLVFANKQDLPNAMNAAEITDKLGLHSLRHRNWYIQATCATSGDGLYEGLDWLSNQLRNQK

[15] = target: ADP-ribosylation factor 1 (Homo sapiens) (UniProt P84077); test: Reduction in nucleotide exchange on Arf1 using ARNO4M
Method in brief: (§7)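 [Δ17]Arf1 lacking its N-terminal helix, GDP-loaded, with the BFA-sensitised Sec7 domain of human ARNO (4 mutations). Inhibitor was preincubated 5 min, then GTP or mGTP was added. Apparent rate constants were fitted. Means ± SD of ≥3 independent experiments.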

[16] = system: HeLa; test: Inhibition of endogenous Arf activation in human HeLa cells; format: cell-based
Method in brief: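 Activation of endogenous Arf proteins in HeLa cells was measured by pull-down of GTP-loaded Arf through binding to the GGA3 effector.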

[17] = Inhibition of mGDP/GTP exchange on delta17 Arf1 at 150 uM
[18] = Inhibition of delta14 Arf5 activation stimulated by Sec7 domain of BIG1
[19] = system: HeLa; test: Dispersion of trans golgi marker TGN46 in human HeLa cells at 100 uM for 2 hrs; format: functional, cell-based; method in brief: as §1
[20] = as §3; method in brief: as §4
[21] = Inhibition of delta17 Arf1 using ARNO4M; settings: read-out: Ki app; method in brief: as §7

## O=[N+]([O-])c1ccc(Nc2c([N+](=O)[O-])ccc3c2=NC2(CCCCC2)N=3)cc1
[1]
  Activity: Active
[2]
  Activity: Active
[3]
  Activity: inactive
[4]
  Activity: Active
[5]
  Activity: Active
[6]
  Kapp: 0.0005 s⁻¹
[7]
  Kapp: 0.085 s⁻¹
[8]
  Activity: 0.003 s⁻¹
[9]
  Activity: inactive
[10]
  Activity: Active
[11]
  Activity: Active
[12]
  Activity: 54%
[13]
  Activity: 0.0028 s⁻¹
[14]
  Activity: Active
[15]
  Kapp: 0.0078 s⁻¹
[16]
  Activity: Active
[17]
  Kapp: 0.0004 s⁻¹
[18]
  Activity: Active
[19]
  Activity: Active

## C[C@H]1CCC/C=C/[C@@H]2C[C@H](O)C[C@H]2[C@H](O)/C=C/C(=O)O1 [BREFELDIN A]
[1]
  Activity: Active
[20]
  Kd: 8.6 µM
[10]
  Activity: Active
[21]
  Ki: 15 µM
